Common to all, as to assay type: functional
The target in experiment [1] is T1, Adenosine receptor A1 (Homo sapiens, UniProt P30542).
T1 sequence (P30542 whole entry): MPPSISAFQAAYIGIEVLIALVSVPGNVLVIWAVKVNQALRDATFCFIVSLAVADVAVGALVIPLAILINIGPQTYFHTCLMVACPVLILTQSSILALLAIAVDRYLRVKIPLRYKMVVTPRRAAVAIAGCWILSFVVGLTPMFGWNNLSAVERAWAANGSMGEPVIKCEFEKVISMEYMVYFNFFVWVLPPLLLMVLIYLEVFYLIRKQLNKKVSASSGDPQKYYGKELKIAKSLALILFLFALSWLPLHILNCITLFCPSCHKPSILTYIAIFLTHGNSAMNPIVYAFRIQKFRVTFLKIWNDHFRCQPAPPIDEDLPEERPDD
Kind of experiment: Antagonist activity at human adenosine A1 receptor. The gist of the method: (§1)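 Clones coexpressing mitochondrial apoaequorin and Gα16 were collected in PBS with 5 mM EDTA. They were loaded with 5 µM coelenterazine H for 4 h at room temperature, washed, and mixed with compound, and aequorin light was recorded for 30 s. Duplicates at eight concentrations from 3000 to 1 nM were fitted by sigmoidal nonlinear regression and expressed as percent of agonist response.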

The target of experiment [2] is T2, Adenosine receptor A3 (Homo sapiens, UniProt P0DMS8).
T2 sequence (P0DMS8 whole entry): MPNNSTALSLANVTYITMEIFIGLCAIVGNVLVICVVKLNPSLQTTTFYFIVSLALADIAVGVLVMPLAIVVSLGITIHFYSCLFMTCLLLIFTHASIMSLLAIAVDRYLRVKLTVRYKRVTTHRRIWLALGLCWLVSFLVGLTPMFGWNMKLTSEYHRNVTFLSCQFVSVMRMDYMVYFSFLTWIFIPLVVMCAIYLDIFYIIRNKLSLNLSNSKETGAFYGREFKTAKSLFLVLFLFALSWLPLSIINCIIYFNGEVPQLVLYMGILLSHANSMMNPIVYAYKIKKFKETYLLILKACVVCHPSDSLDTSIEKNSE
The experiment in a line: Agonist activity at human adenosine A3 receptor after 15 to 30 mins. The gist of the method:
(§2)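 AequoScreen cells expressing recombinant human A3 receptor and Gα16 were cultured at least one week, harvested with PBS-EDTA, and loaded overnight at room temperature with coelenterazine H in DMEM-F12 with 0.1% BSA. Cells were injected onto compound and aequorin luminescence was read. Duplicates at 100 µM–0.01 nM (eight concentrations) were normalised to saturating (EC100) IB-MECA to give EC50.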

Experiment [3] addresses T1, Adenosine receptor A1. The experiment in a line: Agonist activity at human adenosine A1 receptor. The procedure, abridged: as §1
The target in experiment [4] is T3, Adenosine receptor A3 (Homo sapiens) (UniProt P0DMS8).
T3 sequence (whole entry): T2 sequence (P0DMS8 whole entry)
The experiment in a line: (§3) Antagonist activity at human adenosine A3 receptor after 15 to 30 mins.

Experiment [5] addresses T2, Adenosine receptor A3. Described as §3.
In experiment [6] the target is T3, Adenosine receptor A3 (Homo sapiens). Kind of experiment: Agonist activity at human adenosine A3 receptor after 15 to 30 mins relative to IB-MECA. The procedure, abridged:
as §2

For the molecule `OC[C@@]12CN[C@@H]([C@H](n3cnc4c(NCc5cccc(I)c5)ncnc43)O1)[C@@H]2O`, the IC50 at Adenosine receptor A1 [1] was > 3 µM; at Adenosine receptor A3 [5] it was 0.0082 µM. Also, the EC50 on Adenosine receptor A3 [2] was > 100 µM; on Adenosine receptor A1 [3] it was > 3 µM. Also, the Imax in experiment [4] turned out to be 100%.
As to `CO[C@@H]1[C@H](O)[C@@H](CO)O[C@H]1n1cnc2c(N)ncnc21`, the figures for the IC50 on Adenosine receptor A1 [1] and against Adenosine receptor A3 [5] were > 3 µM and 0.015 µM, respectively. Also, the EC50 is > 100 µM on Adenosine receptor A3 [2] and > 3 µM at Adenosine receptor A1 [3]. Also, in experiment [4], the Imax turned out to be 100%.
In the case of `Nc1ncnc2c1ncn2[C@@H]1O[C@@]2(CO)CO[C@@H]1[C@@H]2O`, on Adenosine receptor A3 [2], the EC50 is > 100 µM. Also, the IC50 on Adenosine receptor A3 [5] was > 100 µM.
In experiment [6], `CNC(=O)[C@H]1O[C@@H](n2cnc3c(N)ncnc32)[C@H](OC)[C@@H]1O` showed an Emax of 100%. In addition, it took 0.453 µM to reach a half-maximal effect at Adenosine receptor A3 [2] (EC50).
For the molecule `CO[C@@H]1[C@H](O)[C@@H](CO)O[C@H]1n1cnc2c(NCc3cccc(I)c3)ncnc21`, the figures for the IC50 at Adenosine receptor A1 [1] and on Adenosine receptor A3 [5] were > 3 µM and 0.0017 µM, respectively. For the same molecule, the figures for the EC50 on Adenosine receptor A3 [2] and at Adenosine receptor A1 [3] were > 100 µM and > 3 µM, respectively. In addition, the Imax in experiment [4] turned out to be 100%.
Consider `CNC(=O)[C@@]12CN[C@@H]([C@H](n3cnc4c(NCc5cccc(I)c5)ncnc43)O1)[C@@H]2O`, for which, on Adenosine receptor A1 [1], the IC50 was > 3 µM. The EC50 at Adenosine receptor A3 [2] is > 100 µM; at Adenosine receptor A1 [3], > 3 µM. In experiment [4], this molecule came in with an Imax of 100%.
For `CNC(=O)[C@H]1O[C@@H](n2cnc3c(NCc4cccc(I)c4)ncnc32)[C@H](OC)[C@@H]1O`, at Adenosine receptor A1 [1], the IC50 was > 3 µM. Besides, the maximal response (Emax) in experiment [6] worked out at 100%. Also, the EC50 at Adenosine receptor A3 [2] was 0.0019 µM; on Adenosine receptor A1 [3], > 3 µM.
In the case of `CNC(=O)[C@@]12CO[C@@H]([C@H](n3cnc4c(NCc5cccc(I)c5)ncnc43)O1)[C@@H]2O`, at Adenosine receptor A3 [2], the EC50 is > 100 µM. Besides, at Adenosine receptor A3 [5], the IC50 is > 100 µM.
In the case of `CNC(=O)[C@@]12CO[C@@H]([C@H](n3cnc4c(N)ncnc43)O1)[C@@H]2O`, on Adenosine receptor A3 [2], the EC50 was > 100 µM. Besides, the IC50 against Adenosine receptor A3 [5] was > 100 µM.
Take `OC[C@@]12CO[C@@H]([C@H](n3cnc4c(NCc5cccc(I)c5)ncnc43)O1)[C@@H]2O`: the EC50 on Adenosine receptor A3 [2] is > 100 µM. The molecule further showed an Imax in experiment [4] of 100%. On Adenosine receptor A3 [5], 0.15 µM corresponded to half-maximal inhibition (IC50).
Consider `CNC(=O)[C@@]12CN[C@@H]([C@H](n3cnc4c(N)ncnc43)O1)[C@@H]2O`, for which, on Adenosine receptor A3 [2], the EC50 was > 100 µM. Besides, the Imax in experiment [4] is 100%. The molecule also showed an IC50 against Adenosine receptor A3 [5] of 0.17 µM.
On to `Nc1ncnc2c1ncn2[C@@H]1O[C@@]2(CO)CN[C@@H]1[C@@H]2O`, for which the EC50 on Adenosine receptor A3 [2] was > 100 µM. The IC50 at Adenosine receptor A3 [5] is > 100 µM.

Broadly, the IC50 is the point on the concentration scale where inhibition reaches its midpoint. A higher IC50 goes with weaker potency. By EC50 is commonly meant the midpoint of the concentration-response curve. Usually Emax stands for the size of the effect at its maximum, as opposed to the concentration needed.

The values are drawn from ChEMBL document CHEMBL1149615, “Design, synthesis, and biological evaluation of LNA nucleosides as adenosine A3 receptor ligands” (Bioorg Med Chem, 2007).
